Assay results reported in ChEMBL document CHEMBL1155539, “Discovery of 4-[1-[([1-[4-(trifluoromethyl)benzyl]-1H-indol-7-yl]carbonyl)amino]cyclopropyl]benzoic acid (MF-766), a highly potent and selective EP4 antagonist for treating inflammatory pain” (Bioorg Med Chem Lett, 2010).

What was measured:
[1] = target: T1, Prostaglandin D2 receptor 2 (Homo sapiens, UniProt Q9Y5Y4); assay: Displacement of [3H]PGD2 from human Prostanoid DP2 receptor expressed in HEK293-EBNA cells after 60 mins by scintillation counting; format: cell-based
T1 sequence (Q9Y5Y4 whole entry): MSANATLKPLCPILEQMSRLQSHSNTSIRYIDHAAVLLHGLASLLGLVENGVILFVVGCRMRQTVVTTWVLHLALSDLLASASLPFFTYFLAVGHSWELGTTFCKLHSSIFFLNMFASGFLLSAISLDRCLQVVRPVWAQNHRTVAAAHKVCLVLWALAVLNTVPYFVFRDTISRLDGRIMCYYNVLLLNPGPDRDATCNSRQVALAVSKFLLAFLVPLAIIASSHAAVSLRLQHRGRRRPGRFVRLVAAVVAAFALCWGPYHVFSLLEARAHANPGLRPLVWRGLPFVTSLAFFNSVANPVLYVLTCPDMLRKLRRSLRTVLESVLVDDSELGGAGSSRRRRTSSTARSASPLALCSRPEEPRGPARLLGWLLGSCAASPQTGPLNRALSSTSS

[2] = target: Prostacyclin receptor (Homo sapiens, UniProt P43119); assay: Displacement of [3H]iloprost from human prostanoid IP receptor expressed in HEK293-EBNA cells after 60 mins by scintillation counting; format: cell-based
[3] = target: T2, Thromboxane A2 receptor (Homo sapiens, UniProt P21731); assay: Displacement of [3H]SQ-29548 from human prostanoid TP receptor expressed in HEK293-EBNA cells after 60 mins by scintillation counting; format: cell-based
T2 sequence (P21731 whole entry): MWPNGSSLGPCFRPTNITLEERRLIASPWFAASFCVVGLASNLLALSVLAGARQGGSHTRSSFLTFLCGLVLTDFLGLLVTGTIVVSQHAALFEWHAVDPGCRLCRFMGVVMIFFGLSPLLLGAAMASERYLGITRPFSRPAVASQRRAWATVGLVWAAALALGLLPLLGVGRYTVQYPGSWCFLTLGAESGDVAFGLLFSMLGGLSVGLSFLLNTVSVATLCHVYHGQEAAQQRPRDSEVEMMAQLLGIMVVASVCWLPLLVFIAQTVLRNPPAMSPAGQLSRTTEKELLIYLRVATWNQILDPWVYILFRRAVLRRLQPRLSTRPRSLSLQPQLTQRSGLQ

[4] = target: Prostaglandin F2-alpha receptor (Homo sapiens, UniProt P43088); assay: Displacement of [3H]PGF2alpha from human prostanoid FP receptor expressed in HEK293-EBNA cells after 60 mins by scintillation counting; format: cell-based
[5] = target: T3, Prostaglandin E2 receptor EP4 subtype (Homo sapiens, UniProt P35408); assay: Antagonist activity at human prostanoid EP4 receptor expressed in HEK293 cells assessed as inhibition of PGE2-induced cAMP accumulation by scintillation proximity assay; format: functional, cell-based
Method in brief: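 Read-out was inhibition of PGE2-induced cAMP accumulation at EP4. Values are means from at least two independent experiments.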

[6] = target: T3, Prostaglandin E2 receptor EP4 subtype; assay: Displacement of [3H]PGE2 from human prostanoid EP4 receptor expressed in HEK293-EBNA cells after 60 mins by scintillation counting; format: cell-based
[7] = target: T4, Prostaglandin D2 receptor (Homo sapiens, UniProt Q13258); assay: Displacement of [3H]PGD2 from human Prostanoid DP1 receptor expressed in HEK293-EBNA cells after 60 mins by scintillation counting; format: cell-based
T4 sequence (Q13258 whole entry): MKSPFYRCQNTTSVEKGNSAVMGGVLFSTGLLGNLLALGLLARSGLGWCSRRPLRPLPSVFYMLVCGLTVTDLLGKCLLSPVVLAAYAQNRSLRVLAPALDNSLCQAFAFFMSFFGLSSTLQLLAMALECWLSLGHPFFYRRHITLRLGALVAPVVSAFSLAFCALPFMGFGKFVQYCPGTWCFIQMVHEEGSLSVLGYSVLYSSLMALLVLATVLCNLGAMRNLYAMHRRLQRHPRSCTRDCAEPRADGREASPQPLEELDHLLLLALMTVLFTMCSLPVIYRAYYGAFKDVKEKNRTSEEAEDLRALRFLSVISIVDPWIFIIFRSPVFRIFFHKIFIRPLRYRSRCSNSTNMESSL

[8] = target: T5, Prostaglandin E2 receptor EP1 subtype (Homo sapiens, UniProt P34995); assay: Displacement of [3H]PGE2 from human prostanoid EP1 receptor expressed in HEK293-EBNA cells after 60 mins by scintillation counting; format: cell-based
T5 sequence (P34995 whole entry): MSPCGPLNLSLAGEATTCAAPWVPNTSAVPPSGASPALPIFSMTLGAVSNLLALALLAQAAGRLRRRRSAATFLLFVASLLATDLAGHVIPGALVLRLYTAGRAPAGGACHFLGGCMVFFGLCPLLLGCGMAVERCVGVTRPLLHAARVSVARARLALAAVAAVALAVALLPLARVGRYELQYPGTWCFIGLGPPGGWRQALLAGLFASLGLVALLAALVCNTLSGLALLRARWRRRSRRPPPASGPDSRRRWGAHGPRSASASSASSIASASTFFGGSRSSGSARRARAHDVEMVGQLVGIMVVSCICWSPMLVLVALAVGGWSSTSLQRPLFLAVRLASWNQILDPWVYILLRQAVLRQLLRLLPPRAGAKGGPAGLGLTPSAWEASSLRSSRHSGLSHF

[9] = target: Prostaglandin E2 receptor EP2 subtype (Homo sapiens, UniProt P43116); assay: Displacement of [3H]PGE2 from human prostanoid EP2 receptor expressed in HEK293-EBNA cells after 60 mins by scintillation counting; format: cell-based
[10] = target: T6, Prostaglandin E2 receptor EP3 subtype (Homo sapiens, UniProt P43115); assay: Displacement of [3H]PGE2 from human prostanoid EP3 receptor expressed in HEK293-EBNA cells after 60 mins by scintillation counting; format: cell-based
T6 sequence (P43115 whole entry): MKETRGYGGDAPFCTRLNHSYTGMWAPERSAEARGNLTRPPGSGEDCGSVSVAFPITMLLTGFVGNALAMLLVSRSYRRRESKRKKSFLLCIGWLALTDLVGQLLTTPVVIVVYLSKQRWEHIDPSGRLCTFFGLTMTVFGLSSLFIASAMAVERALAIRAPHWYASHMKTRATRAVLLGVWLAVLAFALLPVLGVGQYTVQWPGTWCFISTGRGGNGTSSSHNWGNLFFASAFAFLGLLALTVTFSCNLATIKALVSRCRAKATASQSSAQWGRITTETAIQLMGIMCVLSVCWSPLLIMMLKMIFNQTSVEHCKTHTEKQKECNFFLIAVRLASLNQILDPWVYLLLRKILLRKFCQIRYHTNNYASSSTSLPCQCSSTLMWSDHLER

[11] = test system: Rattus norvegicus; assay: Antiinflammatory activity in rat assessed as inhibition of complete Freund's adjuvant-induced paw swelling administered daily once 9 days after adjuvant challenge measured on day 18; format: functional
Method in brief: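 Rat adjuvant-induced arthritis model with daily dosing in mg/kg/day. Dose groups were 0, 0.001, 0.01, 0.1 and 1 mg/kg, plus a non-AIA control group. Primary and secondary paw swelling were scored as % inhibition relative to vehicle-treated arthritic rats, and ED50 was estimated from the dose–response.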

Sequence of Prostaglandin F2-alpha receptor (P43088 whole entry): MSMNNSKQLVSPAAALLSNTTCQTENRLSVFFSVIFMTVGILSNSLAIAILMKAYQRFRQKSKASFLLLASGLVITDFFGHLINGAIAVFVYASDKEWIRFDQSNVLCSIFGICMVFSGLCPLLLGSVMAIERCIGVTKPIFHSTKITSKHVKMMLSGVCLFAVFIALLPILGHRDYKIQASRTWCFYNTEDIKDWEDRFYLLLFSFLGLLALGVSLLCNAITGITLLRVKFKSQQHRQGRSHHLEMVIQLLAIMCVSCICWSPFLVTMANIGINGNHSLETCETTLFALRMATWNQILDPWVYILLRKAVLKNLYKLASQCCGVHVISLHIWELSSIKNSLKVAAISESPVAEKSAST
T3 sequence (P35408 whole entry): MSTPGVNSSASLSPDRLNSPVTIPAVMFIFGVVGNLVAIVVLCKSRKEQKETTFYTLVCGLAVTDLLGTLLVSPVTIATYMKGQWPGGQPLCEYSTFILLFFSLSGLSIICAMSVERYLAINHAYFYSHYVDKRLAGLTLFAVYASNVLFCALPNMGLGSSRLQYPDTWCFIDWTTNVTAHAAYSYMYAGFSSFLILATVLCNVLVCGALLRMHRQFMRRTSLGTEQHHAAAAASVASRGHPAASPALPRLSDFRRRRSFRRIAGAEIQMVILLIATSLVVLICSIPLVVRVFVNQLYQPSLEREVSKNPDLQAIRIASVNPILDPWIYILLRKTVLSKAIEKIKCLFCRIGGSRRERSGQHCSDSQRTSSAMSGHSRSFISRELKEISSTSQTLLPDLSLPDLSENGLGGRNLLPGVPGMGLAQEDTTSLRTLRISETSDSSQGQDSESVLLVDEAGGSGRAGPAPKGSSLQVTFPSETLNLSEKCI
Sequence of Prostaglandin E2 receptor EP2 subtype (P43116 whole entry): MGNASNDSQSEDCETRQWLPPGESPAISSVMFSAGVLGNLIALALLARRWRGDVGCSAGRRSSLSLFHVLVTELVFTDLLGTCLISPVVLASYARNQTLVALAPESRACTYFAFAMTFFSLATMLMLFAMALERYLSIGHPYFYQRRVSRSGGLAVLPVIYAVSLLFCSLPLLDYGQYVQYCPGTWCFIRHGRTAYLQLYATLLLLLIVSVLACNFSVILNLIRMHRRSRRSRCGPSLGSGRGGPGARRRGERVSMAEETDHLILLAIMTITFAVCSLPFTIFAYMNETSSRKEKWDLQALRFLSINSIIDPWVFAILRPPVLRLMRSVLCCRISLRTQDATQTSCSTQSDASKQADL
Sequence of Prostacyclin receptor (P43119 whole entry): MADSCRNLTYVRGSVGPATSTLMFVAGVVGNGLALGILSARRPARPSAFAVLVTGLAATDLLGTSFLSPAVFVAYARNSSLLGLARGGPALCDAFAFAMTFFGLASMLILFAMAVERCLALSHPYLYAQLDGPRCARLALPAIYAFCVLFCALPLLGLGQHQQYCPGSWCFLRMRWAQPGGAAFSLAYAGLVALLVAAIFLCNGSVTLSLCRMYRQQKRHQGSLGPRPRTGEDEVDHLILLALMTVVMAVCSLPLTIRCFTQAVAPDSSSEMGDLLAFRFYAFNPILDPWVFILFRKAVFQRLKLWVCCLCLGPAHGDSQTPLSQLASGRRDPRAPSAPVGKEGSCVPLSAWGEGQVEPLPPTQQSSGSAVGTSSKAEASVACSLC

| SMILES | Ki [1] [µM] | Ki [2] [µM] | Ki [3] [µM] | Ki [4] [µM] | IC50 [5] [µM] | Ki [6] [µM] | Ki [7] [µM] | Ki [8] [µM] | Ki [9] [µM] | Ki [10] [µM] | ED80 [11] [mg/kg] | ED50 [11] [mg/kg/day] |
| --- | --- | --- | --- | --- | --- | --- | --- | --- | --- | --- | --- | --- |
| Cc1cc2cccc(C(=O)N[C@@H](C)c3ccc(C(=O)O)cc3)c2n1Cc1cccc(Cl)c1 |  |  |  |  |  | 0.056 | 0.45 |  |  |  |  |  |
| C[C@H](NC(=O)c1cccc2ccn(Cc3cccc(C(F)(F)F)c3)c12)c1ccc(C(=O)O)cc1 | ≥ 0.785 | ≥ 0.785 | ≥ 0.785 | ≥ 0.785 | 0.0118 | 0.0048 | 0.885 | ≥ 0.785 | ≥ 0.785 | ≥ 0.785 |  |  |
| C[C@H](NC(=O)c1cccc2ccn(Cc3cc(Cl)cc(OC(F)(F)F)c3)c12)c1ccc(C(=O)O)cc1 | ≥ 0.26 | ≥ 0.26 | ≥ 0.26 | ≥ 0.26 | 0.0014 | 0.00038 | 0.049 | ≥ 0.26 | ≥ 0.26 | ≥ 0.26 |  |  |
| C[C@H](NC(=O)c1cccc2ccn(Cc3ccc(C(F)(F)F)cc3)c12)c1ccc(C(=O)O)cc1 | ≥ 0.58 | ≥ 0.58 | ≥ 0.58 | ≥ 0.58 | 0.0027 | 0.00062 | 1.39 | ≥ 0.58 | ≥ 0.58 | ≥ 0.58 |  |  |
| C[C@H](NC(=O)c1cc(Cl)cc2ccn(Cc3cccc(Cl)c3)c12)c1ccc(C(=O)O)cc1 | ≥ 0.11 | ≥ 0.11 | ≥ 0.11 | ≥ 0.11 | 0.0015 | 0.00081 | 0.063 | ≥ 0.11 | ≥ 0.11 | ≥ 0.11 |  |  |
| C[C@H](NC(=O)c1cc(Cl)ccc1Oc1ccc(F)cc1)c1ccc(C(=O)O)cc1 |  |  |  |  |  |  |  |  |  |  | 11.5 |  |
| CS(=O)(=O)c1ccc(C2=C(c3ccccc3)C(=O)OC2)cc1 [ROFECOXIB] |  |  |  |  |  |  |  |  |  |  |  | 0.7 |

Further compounds by falling Ki [6], results first:

| Ki [1] [µM] | Ki [2] [µM] | Ki [3] [µM] | Ki [4] [µM] | IC50 [5] [µM] | Ki [6] [µM] | Ki [7] [µM] | Ki [8] [µM] | Ki [9] [µM] | Ki [10] [µM] | SMILES | ED80 [11] [mg/kg] | ED50 [11] [mg/kg/day] |
| --- | --- | --- | --- | --- | --- | --- | --- | --- | --- | --- | --- | --- |
|  |  |  |  |  | 0.0395 | 1.2 |  |  |  | Cc1cn(Cc2cccc(Cl)c2)c2c(C(=O)N[C@@H](C)c3ccc(C(=O)O)cc3)cccc12 |  |  |
| ≥ 0.93 | ≥ 0.93 | ≥ 0.93 | ≥ 0.93 |  | 0.0201 | 0.014 | ≥ 0.93 | ≥ 0.93 | ≥ 0.93 | C[C@H](NC(=O)c1cccc2c(Cl)cn(Cc3cccc(Cl)c3)c12)c1ccc(C(=O)O)cc1 |  |  |
| ≥ 2.5 | ≥ 2.5 | ≥ 2.5 | ≥ 2.5 | 0.0059 | 0.0027 | 0.016 | ≥ 2.5 | ≥ 2.5 | ≥ 2.5 | C[C@H](NC(=O)c1cccc2ccn(Cc3cccc(Cl)c3)c12)c1ccc(C(=O)O)cc1 |  |  |
| ≥ 0.504 | ≥ 0.504 | ≥ 0.504 | ≥ 0.504 | 0.0033 | 0.0024 | 0.404 | ≥ 0.504 | ≥ 0.504 | ≥ 0.504 | C[C@H](NC(=O)c1cc(F)cc2ccn(Cc3cccc(Cl)c3)c12)c1ccc(C(=O)O)cc1 |  |  |
| ≥ 0.1 | ≥ 0.1 | ≥ 0.1 | ≥ 0.1 | 0.00112 | 0.00044 | 0.209 | ≥ 0.1 | ≥ 0.1 | ≥ 0.1 | C[C@H](NC(=O)c1cc(Cl)cc2ccn(Cc3ccc(C(F)(F)F)cc3)c12)c1ccc(C(=O)O)cc1 |  |  |
| ≥ 1.29 | ≥ 1.29 | ≥ 1.29 | ≥ 1.29 | 0.00126 | 0.00031 | 0.561 | ≥ 1.29 | ≥ 1.29 | ≥ 1.29 | O=C(O)c1ccc(C2(NC(=O)c3cc(Cl)cc4ccn(Cc5ccc(C(F)(F)F)cc5)c34)CC2)cc1 |  |  |
